Calls of active or inactive are those of the source. The calls are words filed in the database; no cut-off is given here.
Columns and labels:
[1] = system: Lewis lung carcinoma cell line; assay: Optimal dose to inhibit the LL (Lewis lung carcinoma model) cells in vivo after intraperitoneal administration.; assay type: functional, Mus musculus; set-up: unit: mg/kg/day
Summary of the method: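 Mice were inoculated iv with 10^6 Lewis lung carcinoma cells. OD is the optimal dose in mg/kg per day. Lifespan increase above 40% is significant, and long-term survival was scored at 60 days.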

[2] = system: P388; assay: Percent increase in life span of the drug-treated tumor-bearing animals vs nontreated tumor-bearing controls with P388 leukemia cells.; assay type: functional, Mus musculus
Summary of the method: (§1)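 Groups of 6. Optimal dose is in mg/kg per day. ILSmax is the % lifespan increase over untreated tumor-bearing controls at the optimal dose; above 20% counted significant. Cures are 50-day survivors.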

[3] = system: HCT-8; assay: Ability to inhibit the growth of human colon tumor HCT-8 cells in vitro.; assay type: functional, cell-based
Summary of the method: (§2)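 Cultured leukemia L1210 or human colon tumor HCT-8 cells were exposed to drug for 40 h.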

[4] = system: P388/ADR; assay: Optimal dose required to inhibit the P388/ADR cells in vivo after intraperitoneal administration.; assay type: functional, Mus musculus; set-up: unit: mg/kg/day
[5] = system: poly[d(A-T)]; assay: Binding constant for poly[d(A-T)] by ethidium bromide displacement
[6] = system: Lewis lung carcinoma cell line; assay: Percent increase in life span, of the drug-treated tumor-bearing animals vs nontreated tumor-bearing controls with LL (Lewis lung carcinoma model) cells.; assay type: functional, Mus musculus
Summary of the method: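 Groups of 6. Optimal dose is in mg/kg per day. ILSmax is the % lifespan increase over untreated tumor-bearing controls at the optimal dose; above 40% counted significant. Cures are 60-day survivors.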

[7] = system: L1210; assay: Ability to inhibit the growth of leukemia L1210 cells in vitro.; assay type: functional, cell-based; conditions: Mus musculus; summary of the method: as §2
[8] = Lipophilicity (Rm).; assay type: physicochemical
[9] = system: P388; assay: Optimal dose required to inhibit the P388 intraperitoneal administration.; assay type: functional, Mus musculus; set-up: unit: mg/kg/day
[10] = system: P388/ADR; assay: Percent increase in life span, of the drug-treated tumor-bearing animals vs nontreated tumor-bearing controls with P388/ADR cells.; assay type: functional, Mus musculus; summary of the method: as §1
[11] = species on record: Mus musculus; assay: Percent increase in life span of the drug treated tumor bearing animals vs nontreated tumor bearing controls was determined against P388/ADR cells;NA= not active; assay type: functional, organism-based
Summary of the method: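 Mice were inoculated ip with 10^6 P388 or ADR/P388 cells. OD is the optimal dose in mg/kg per day. ILSmax is the % lifespan increase over untreated tumor-bearing controls at the OD; above 20% is significant. Long-term survival was scored at 50 days.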

[12] = The compound was evaluated for its acid dissociation constant; assay type: ADME

Row | Structure (SMILES) | OD [1] | ILS max [2] | IC50 [3] [nM] | OD [4] | Log K [5] | ILS max [6] | IC50 [7] [nM] | Rm [8] | OD [9] | ILS max [10] | ILS max [11] | pKa [12]
1 | CNc1cc(NC(=O)OC)ccc1Nc1c2ccc(Cl)cc2nc2c(OC)cccc12 | 65 | 177 | 1100 | 100 | 6.93 | 133 | 660 | 0.54 | 100 | 73 |  | 
2 | CNc1cc(NC(=O)OC)ccc1Nc1c2ccccc2nc2c(OC)cccc12 | 30 | 98 | 630 | 30 | 6.57 | 167 | 540 | 0.41 | 30 | 35 |  | 
3 | CNc1cc(NC(=O)OC)ccc1Nc1c2ccccc2nc2cc(Cl)ccc12 | 45 | 104 | 550 | 65 | 6.13 | 92 | 174 | 0.73 | 65 | 35 |  | 
4 | CNc1cc(NS(C)(=O)=O)ccc1Nc1c2ccccc2nc2ccccc12 |  |  |  | 13.3 |  |  |  | 0.17 |  |  | inactive | 
5 | CNc1cc(NC(=O)OC)ccc1Nc1c2ccccc2nc2cc(F)ccc12 | 100 | 110 | 420 | 100 | 5.77 | 83 | 200 | 0.63 | 65 | 21 |  | 
6 | CNc1cc(NC(=O)OC)ccc1Nc1c2ccccc2nc2cc(OC)ccc12 | 45 | 108 | 330 | 65 | 6.74 | 85 | 170 | 0.45 | 45 | 89 |  | 
7 | CNc1cc(NC(=O)OC)ccc1Nc1c2ccc(Br)cc2nc2c(C)cccc12 | 30 | 286 | 230 | 45 | 7.52 | 82 | 180 | 0.69 | 45 | 42 |  | 
8 | CNc1cc(NC(=O)OC)ccc1Nc1c2ccccc2nc2c(C(N)=O)cccc12 | 65 | 32 | 3600 | 100 | 6 |  | 1600 | 0.06 | 100 |  |  | 
9 | CNC(=O)c1cccc2c(Nc3ccc(NC(=O)OC)cc3NC)c3ccccc3nc12 | 65 | 60 | 2750 | 65 | 6.48 | 58 | 840 | 0.43 | 65 |  |  | 
10 | COC(=O)Nc1ccc(Nc2c3ccccc3nc3ccccc23)c(OC)c1 |  | 86 |  | 45 | 6.24 |  |  | 0.5 | 30 | 33 |  | 7.93
11 | COP(=O)(Nc1ccc(Nc2c3ccccc3nc3ccccc23)c(N(C)C)c1)OC |  | 97 |  | 100 | 6.43 |  |  | 0.44 | 100 |  | inactive | 8.17
12 | CNc1cc(NC(=O)OC)ccc1Nc1c2ccccc2nc2cc([N+](=O)[O-])ccc12 | 65 | 48 |  | 20 | 6.58 | 49 | 5060 | 0.4 | 30 |  | inactive | 
13 | CNc1cc(NC(=O)OC)ccc1Nc1c2ccc(C)cc2nc2c(OC)cccc12 | 65 | 128 |  | 45 | 7.34 | 107 | 11 | 0.61 | 45 | 57 |  | 
14 | CNc1cc(NC(=O)OC)ccc1Nc1c2ccc(C)cc2nc2c(C)cccc12 | 20 | 181 | 80 | 13.3 | 6.95 | 171 | 44 | 0.51 | 20 | 33 |  | 
15 | COc1cc(NP(=O)(OC)OC)ccc1Nc1c2ccccc2nc2ccccc12 |  | 67 |  | 8.9 | 6.18 |  |  | 0.37 | 8.9 |  | inactive | 8.21

Source: ChEMBL document CHEMBL1123886 (J Med Chem, 1987)
